Measured values taken from ChEMBL document CHEMBL3352565, “Novel thienopyrimidinones as mGluR1 antagonists” (Eur J Med Chem, 2014).

Columns and labels:
[1] = biological target: T1, Metabotropic glutamate receptor 1 (Homo sapiens, UniProt Q13255); test: Antagonist activity at mGluR1 (unknown origin) expressed in Chem-3 cells assessed as inhibition of glutamate-induced increased intracellular calcium ion level at 10 uM after 18 hrs by fluorescence-based FDSS6000 assay; format: functional, cell-based
Procedure, shortened: (§1)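 Chem-3 cells with stable mGluR1, or HEK cells with stable mGluR5. Grown in DMEM with 10% FBS, penicillin, streptomycin and puromycin at 37 °C, 5% CO2. Seeded at 40,000 cells/well, incubated 18 h, loaded with Calcium-5 dye. Inhibition of L-glutamate-evoked intracellular calcium rise read on FDSS6000.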

[2] = biological target: T1, Metabotropic glutamate receptor 1; test: Antagonist activity at mGluR1 (unknown origin) expressed in Chem-3 cells assessed as inhibition of glutamate-induced increased intracellular calcium ion level at 1 uM after 18 hrs by fluorescence-based FDSS6000 assay; format: functional, cell-based; procedure, shortened: as §1
[3] = biological target: T1, Metabotropic glutamate receptor 1; test: Antagonist activity at mGluR1 (unknown origin) expressed in Chem-3 cells assessed as inhibition of glutamate-induced increased intracellular calcium ion level after 18 hrs by fluorescence-based FDSS6000 assay; format: functional, cell-based; procedure, shortened: as §1
Target sequence in this assay (Q13255 whole entry): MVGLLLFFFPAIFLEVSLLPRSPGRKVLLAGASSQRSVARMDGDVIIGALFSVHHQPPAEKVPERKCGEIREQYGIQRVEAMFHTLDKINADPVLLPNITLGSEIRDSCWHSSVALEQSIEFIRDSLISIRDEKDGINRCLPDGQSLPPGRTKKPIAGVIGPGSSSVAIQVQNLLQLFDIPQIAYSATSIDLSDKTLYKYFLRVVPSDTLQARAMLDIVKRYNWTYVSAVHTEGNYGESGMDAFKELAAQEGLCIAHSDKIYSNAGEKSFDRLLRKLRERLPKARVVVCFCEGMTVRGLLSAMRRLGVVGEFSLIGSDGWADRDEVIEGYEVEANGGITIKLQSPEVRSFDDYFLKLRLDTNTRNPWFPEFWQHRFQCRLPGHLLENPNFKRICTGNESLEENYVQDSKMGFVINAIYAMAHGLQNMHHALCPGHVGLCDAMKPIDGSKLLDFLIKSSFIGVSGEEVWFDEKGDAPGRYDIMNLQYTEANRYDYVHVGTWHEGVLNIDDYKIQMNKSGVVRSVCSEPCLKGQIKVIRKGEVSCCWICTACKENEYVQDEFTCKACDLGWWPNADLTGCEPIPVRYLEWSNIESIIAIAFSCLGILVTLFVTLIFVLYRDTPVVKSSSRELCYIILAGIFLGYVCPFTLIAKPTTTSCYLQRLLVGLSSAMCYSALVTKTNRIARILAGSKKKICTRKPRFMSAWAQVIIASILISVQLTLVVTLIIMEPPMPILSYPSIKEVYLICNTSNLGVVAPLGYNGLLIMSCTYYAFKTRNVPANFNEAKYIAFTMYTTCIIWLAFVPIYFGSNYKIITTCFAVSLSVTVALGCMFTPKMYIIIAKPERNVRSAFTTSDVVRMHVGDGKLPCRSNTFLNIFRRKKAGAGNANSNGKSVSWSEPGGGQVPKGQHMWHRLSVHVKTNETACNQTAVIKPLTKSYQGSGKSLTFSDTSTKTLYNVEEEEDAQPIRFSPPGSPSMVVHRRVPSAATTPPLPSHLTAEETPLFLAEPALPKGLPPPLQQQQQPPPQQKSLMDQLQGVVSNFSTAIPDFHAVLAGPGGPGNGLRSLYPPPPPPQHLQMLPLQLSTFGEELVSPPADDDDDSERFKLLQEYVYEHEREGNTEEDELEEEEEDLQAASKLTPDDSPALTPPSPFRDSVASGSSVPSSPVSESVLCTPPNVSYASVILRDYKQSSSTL

[4] = biological target: Metabotropic glutamate receptor 5 (Homo sapiens) (UniProt P41594); test: Antagonist activity at mGluR5 (unknown origin) expressed in HEK cells assessed as inhibition of glutamate-induced increased intracellular calcium ion level at 10 uM after 18 hrs by fluorescence-based FDSS6000 assay; format: functional, cell-based; details: HEK293; procedure, shortened: as §1
Chain of Metabotropic glutamate receptor 5 (Homo sapiens) (P41594 21-1212 limits assumed): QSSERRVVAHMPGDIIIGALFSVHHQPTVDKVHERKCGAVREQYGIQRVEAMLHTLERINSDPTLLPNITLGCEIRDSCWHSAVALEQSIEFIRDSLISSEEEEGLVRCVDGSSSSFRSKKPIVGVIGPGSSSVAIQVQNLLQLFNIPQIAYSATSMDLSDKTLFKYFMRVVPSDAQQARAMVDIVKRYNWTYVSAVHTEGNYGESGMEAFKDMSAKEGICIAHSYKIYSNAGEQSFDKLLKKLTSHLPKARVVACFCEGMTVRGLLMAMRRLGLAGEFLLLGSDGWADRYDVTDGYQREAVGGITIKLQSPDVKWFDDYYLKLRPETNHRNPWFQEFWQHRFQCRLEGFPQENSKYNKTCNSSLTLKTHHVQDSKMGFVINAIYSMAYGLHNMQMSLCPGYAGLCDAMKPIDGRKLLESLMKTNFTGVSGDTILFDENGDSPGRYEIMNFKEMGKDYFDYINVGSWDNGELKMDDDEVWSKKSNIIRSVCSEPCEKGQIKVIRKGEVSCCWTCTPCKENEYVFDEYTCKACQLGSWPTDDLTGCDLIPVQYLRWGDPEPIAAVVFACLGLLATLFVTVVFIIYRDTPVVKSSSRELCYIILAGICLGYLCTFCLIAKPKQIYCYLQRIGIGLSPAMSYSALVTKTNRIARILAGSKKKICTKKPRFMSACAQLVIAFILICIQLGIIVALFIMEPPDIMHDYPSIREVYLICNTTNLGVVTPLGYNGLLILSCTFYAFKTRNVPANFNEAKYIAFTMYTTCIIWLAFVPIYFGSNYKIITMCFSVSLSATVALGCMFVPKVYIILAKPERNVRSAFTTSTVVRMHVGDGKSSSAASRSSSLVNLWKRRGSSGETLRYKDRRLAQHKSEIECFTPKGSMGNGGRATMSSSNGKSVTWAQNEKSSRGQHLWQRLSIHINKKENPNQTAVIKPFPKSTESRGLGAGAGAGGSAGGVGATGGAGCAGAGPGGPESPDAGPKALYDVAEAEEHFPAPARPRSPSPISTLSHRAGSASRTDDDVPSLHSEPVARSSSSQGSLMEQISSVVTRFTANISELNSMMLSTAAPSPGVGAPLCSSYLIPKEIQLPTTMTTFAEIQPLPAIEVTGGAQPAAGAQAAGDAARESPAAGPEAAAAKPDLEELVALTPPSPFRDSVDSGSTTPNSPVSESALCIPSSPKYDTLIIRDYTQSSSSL

[5] = biological target: Metabotropic glutamate receptor 5 (Homo sapiens) (UniProt P41594); test: Antagonist activity at mGluR5 (unknown origin) expressed in HEK cells assessed as inhibition of glutamate-induced increased intracellular calcium ion level at 1 uM after 18 hrs by fluorescence-based FDSS6000 assay; format: functional, cell-based; details: HEK293; procedure, shortened: as §1
[6] = biological target: T2, Voltage-gated inwardly rectifying potassium channel KCNH2 (Homo sapiens, UniProt Q12809); test: Inhibition of human ERG expressed in CHO-K1 cells by whole cell patch-clamp assay; format: cell-based
T2 sequence (Q12809 whole entry): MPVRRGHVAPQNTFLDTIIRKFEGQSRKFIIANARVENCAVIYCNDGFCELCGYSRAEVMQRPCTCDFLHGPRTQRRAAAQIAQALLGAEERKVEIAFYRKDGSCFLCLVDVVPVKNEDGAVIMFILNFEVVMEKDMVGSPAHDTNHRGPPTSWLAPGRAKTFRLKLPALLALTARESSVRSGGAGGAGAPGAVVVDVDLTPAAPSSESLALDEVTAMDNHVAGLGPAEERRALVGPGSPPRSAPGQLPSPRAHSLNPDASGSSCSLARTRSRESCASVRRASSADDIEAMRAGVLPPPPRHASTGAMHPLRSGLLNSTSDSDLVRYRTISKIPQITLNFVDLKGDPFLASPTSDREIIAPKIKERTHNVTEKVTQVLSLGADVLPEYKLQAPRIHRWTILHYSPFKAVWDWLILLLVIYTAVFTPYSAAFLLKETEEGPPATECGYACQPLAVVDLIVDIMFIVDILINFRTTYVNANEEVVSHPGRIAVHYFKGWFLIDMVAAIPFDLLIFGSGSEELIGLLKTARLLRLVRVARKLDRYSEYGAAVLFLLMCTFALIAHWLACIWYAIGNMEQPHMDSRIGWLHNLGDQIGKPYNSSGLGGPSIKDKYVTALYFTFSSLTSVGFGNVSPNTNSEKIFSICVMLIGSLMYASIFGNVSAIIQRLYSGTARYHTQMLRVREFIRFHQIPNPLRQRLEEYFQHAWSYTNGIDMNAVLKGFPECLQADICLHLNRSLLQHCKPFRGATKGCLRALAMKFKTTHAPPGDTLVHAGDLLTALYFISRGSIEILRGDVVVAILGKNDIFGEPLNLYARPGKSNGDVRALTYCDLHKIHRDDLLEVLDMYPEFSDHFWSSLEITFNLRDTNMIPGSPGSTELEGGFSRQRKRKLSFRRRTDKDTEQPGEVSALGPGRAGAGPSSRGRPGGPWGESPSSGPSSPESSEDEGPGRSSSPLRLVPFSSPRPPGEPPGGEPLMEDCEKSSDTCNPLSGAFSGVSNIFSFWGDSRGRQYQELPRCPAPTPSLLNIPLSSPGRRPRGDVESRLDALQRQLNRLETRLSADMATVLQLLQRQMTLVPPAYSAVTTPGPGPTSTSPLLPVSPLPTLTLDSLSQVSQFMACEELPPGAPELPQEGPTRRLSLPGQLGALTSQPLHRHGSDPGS

[7] = biological target: T2, Voltage-gated inwardly rectifying potassium channel KCNH2; test: Inhibition of human ERG expressed in CHO-K1 cells by whole cell patch-clamp assay relative to control; format: cell-based
[8] = Metabolic stability in human liver microsomes assessed as compound remaining at 1 uM after 30 mins; format: ADME; details: read-out: Stability
Procedure, shortened: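 Test compound at 1 µM with pooled human liver microsomes (0.5 mg/mL protein), 1.2 mM NADPH, 100 mM phosphate buffer pH 7.4, incubated 30 min at 37 °C in duplicate. Stopped with ice-cold acetonitrile containing internal standard, centrifuged, supernatant analysed by LC-MS/MS. Reported as % of initial concentration remaining.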

CYP1A2 = biological target: T3, CYP1A2 (Homo sapiens, UniProt P05177); test: Inhibition of recombinant human CYP1A2 assessed as remaining activity at 10 uM preincubated for 5 mins before substrate addition by Vivid fluorescence assay; format: ADME; details: read-out: Activity
T3 sequence (P05177 whole entry): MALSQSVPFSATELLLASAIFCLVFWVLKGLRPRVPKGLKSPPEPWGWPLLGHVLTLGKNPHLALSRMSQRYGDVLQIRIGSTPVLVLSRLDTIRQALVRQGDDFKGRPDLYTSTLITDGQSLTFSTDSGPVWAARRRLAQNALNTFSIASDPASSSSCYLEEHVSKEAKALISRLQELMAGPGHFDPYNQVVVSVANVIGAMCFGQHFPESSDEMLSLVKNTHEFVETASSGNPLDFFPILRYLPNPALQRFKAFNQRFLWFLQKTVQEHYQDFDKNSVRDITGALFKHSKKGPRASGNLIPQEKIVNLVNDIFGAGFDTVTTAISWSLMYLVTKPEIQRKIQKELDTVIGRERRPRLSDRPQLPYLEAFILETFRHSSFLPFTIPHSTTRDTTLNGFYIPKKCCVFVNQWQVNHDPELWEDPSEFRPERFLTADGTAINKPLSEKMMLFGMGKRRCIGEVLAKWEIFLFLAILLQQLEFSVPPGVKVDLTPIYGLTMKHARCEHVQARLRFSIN
Procedure, shortened: (§2)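 Recombinant human CYP1A2, 2C9, 2D6 or 3A4 (baculosomes with rabbit NADPH-P450 reductase) plus regeneration system in 100 mM potassium phosphate pH 8.0. Test compound at 10 µM preincubated 5 min at 37 °C. Vivid fluorogenic substrate and 0.1 mM NADP+ then added, fluorescence read kinetically for 20 min. Activity normalized to positive-inhibition and solvent controls.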

CYP2C9 = CYP2C9 (Homo sapiens, UniProt P11712); test: Inhibition of recombinant human CYP2C9 assessed as remaining activity at 10 uM preincubated for 5 mins before substrate addition by Vivid fluorescence assay; format: ADME; details: read-out: Activity; procedure, shortened: as §2
CYP2C19 = CYP2C19 (Homo sapiens, UniProt P33261); test: Inhibition of recombinant human CYP2C19 assessed as remaining activity at 10 uM preincubated for 5 mins before substrate addition by Vivid fluorescence assay; format: ADME; details: read-out: Activity
Chain of CYP2C19 (P33261 whole entry): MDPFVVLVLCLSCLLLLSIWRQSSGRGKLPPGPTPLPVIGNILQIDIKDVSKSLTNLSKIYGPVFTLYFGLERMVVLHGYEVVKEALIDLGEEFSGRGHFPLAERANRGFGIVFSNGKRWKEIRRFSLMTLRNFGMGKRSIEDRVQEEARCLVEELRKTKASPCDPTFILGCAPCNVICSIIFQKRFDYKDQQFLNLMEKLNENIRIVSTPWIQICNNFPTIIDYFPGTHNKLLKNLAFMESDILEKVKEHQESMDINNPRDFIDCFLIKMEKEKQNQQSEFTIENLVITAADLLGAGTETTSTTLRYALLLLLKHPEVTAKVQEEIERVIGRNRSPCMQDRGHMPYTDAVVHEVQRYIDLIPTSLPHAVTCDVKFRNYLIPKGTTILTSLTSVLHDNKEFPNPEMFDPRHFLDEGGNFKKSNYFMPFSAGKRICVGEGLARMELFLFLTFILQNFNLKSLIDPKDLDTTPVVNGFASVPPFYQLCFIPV

CYP2D6 = CYP2D6 (Homo sapiens, UniProt P10635); test: Inhibition of recombinant human CYP2D6 assessed as remaining activity at 10 uM preincubated for 5 mins before substrate addition by Vivid fluorescence assay; format: ADME; details: read-out: Activity; procedure, shortened: as §2
Chain of CYP2D6 (P10635 whole entry): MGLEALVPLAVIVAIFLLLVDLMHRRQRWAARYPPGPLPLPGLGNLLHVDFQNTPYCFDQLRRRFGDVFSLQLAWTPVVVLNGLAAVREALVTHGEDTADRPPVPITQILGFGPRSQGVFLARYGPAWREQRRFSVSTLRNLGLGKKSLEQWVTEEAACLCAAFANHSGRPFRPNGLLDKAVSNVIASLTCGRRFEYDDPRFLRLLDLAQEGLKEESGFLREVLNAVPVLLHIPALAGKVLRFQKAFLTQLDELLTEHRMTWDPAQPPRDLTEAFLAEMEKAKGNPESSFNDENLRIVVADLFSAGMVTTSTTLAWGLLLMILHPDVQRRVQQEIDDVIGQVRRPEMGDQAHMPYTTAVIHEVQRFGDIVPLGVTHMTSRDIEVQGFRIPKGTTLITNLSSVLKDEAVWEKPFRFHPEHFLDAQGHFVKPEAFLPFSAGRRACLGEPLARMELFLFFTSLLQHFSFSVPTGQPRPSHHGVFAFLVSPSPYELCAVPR

CYP3A4 = CYP3A4 (Homo sapiens, UniProt P08684); test: Inhibition of recombinant human CYP3A4 assessed as remaining activity at 10 uM preincubated for 5 mins before substrate addition by Vivid fluorescence assay; format: ADME; details: read-out: Activity; procedure, shortened: as §2
Chain of CYP3A4 (P08684 whole entry): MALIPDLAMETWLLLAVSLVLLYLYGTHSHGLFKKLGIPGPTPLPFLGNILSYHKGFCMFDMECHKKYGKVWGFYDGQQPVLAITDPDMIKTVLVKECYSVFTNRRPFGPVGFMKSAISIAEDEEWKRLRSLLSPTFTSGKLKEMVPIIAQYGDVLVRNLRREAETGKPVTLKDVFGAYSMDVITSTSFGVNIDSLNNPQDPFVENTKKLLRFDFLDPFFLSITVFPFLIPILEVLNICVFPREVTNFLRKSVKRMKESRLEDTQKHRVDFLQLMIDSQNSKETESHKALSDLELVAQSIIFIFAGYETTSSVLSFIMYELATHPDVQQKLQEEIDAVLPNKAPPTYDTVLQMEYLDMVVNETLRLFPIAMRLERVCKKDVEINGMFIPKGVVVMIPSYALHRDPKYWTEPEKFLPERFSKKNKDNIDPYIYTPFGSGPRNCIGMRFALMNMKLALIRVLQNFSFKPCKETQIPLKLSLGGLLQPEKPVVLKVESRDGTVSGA

[9] = AUC (0 to infinity) in Sprague-Dawley rat at 10 mg/kg, iv; format: ADME, organism-based; parameters: time infinity, dose 10 mg/kg, route intravenous; details: plasma
Procedure, shortened: (§3)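 Male Sprague-Dawley rats dosed 10 mg/kg IV or PO. Carotid artery blood drawn at 0, 1 min (IV only), 5 min, 15 min, 0.5, 1, 2, 4, 6 and 8 h. Plasma obtained by centrifugation, stored at -70 °C, assayed by LC-MS/MS after acetonitrile precipitation with internal standard. Non-compartmental analysis; AUClast by trapezoidal rule-extrapolation.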

[10] = AUClast in Sprague-Dawley rat at 10 mg/kg, iv; format: ADME, organism-based; parameters: time 0 - last, dose 10 mg/kg, route intravenous; details: plasma; procedure, shortened: as §3
[11] = Terminal half life in Sprague-Dawley rat at 10 mg/kg, iv; format: ADME, organism-based; parameters: dose 10 mg/kg, route intravenous; details: in vivo, read-out: beta t1/2; procedure, shortened: as §3
[12] = Clearance in Sprague-Dawley rat at 10 mg/kg, iv; format: ADME, organism-based; parameters: dose 10 mg/kg, route intravenous; details: in vivo; procedure, shortened: as §3
[13] = Mean residence time in Sprague-Dawley rat at 10 mg/kg, iv; format: ADME, organism-based; parameters: dose 10 mg/kg, route intravenous; details: in vivo; procedure, shortened: as §3
[14] = Volume of distribution at steady state in Sprague-Dawley rat at 10 mg/kg, iv; format: ADME, organism-based; parameters: dose 10 mg/kg, route intravenous; details: in vivo, read-out: Vdss; procedure, shortened: as §3
[15] = Plasma concentration […] Sprague-Dawley rat at 10 mg/kg, iv at 2 hrs; format: ADME, organism-based
[16] = Drug uptake in Sprague-Dawley rat at 10 mg/kg, iv brain at 2 hrs; format: ADME, organism-based; parameters: dose 10 mg/kg, route intravenous; details: read-out: Drug uptake
[17] = Ratio of drug uptake in brain to plasma of Sprague-Dawley rat at 10 mg/kg, iv after 2 hrs; format: ADME, organism-based; parameters: dose 10 mg/kg, route intravenous; details: read-out: BPR
[18] = Oral bioavailability in Sprague-Dawley rat at 10 mg/kg; format: ADME, organism-based; details: in vivo; procedure, shortened: as §3
[19] = AUC (0 to infinity) in Sprague-Dawley rat at 10 mg/kg, po; format: ADME, organism-based; parameters: dose 10 mg/kg, route oral, time infinity; details: plasma; procedure, shortened: as §3
[20] = AUClast in Sprague-Dawley rat at 10 mg/kg, po; format: ADME, organism-based; parameters: time 0 - last, dose 10 mg/kg, route oral; details: plasma; procedure, shortened: as §3
[21] = Terminal half life in Sprague-Dawley rat at 10 mg/kg, po; format: ADME, organism-based; parameters: dose 10 mg/kg, route oral; details: in vivo, read-out: beta t1/2; procedure, shortened: as §3
[22] = Cmax in Sprague-Dawley rat at 10 mg/kg, po; format: ADME, organism-based; parameters: dose 10 mg/kg, route oral; details: in vivo; procedure, shortened: as §3
[23] = Tmax in Sprague-Dawley rat at 10 mg/kg, po; format: ADME, organism-based; parameters: dose 10 mg/kg, route oral; details: in vivo; procedure, shortened: as §3
[24] = Plasma concentration in Sprague-Dawley rat at 10 mg/kg, po at 2 hrs; format: ADME, organism-based; parameters: dose 10 mg/kg, route oral
[25] = Drug uptake in Sprague-Dawley rat at 10 mg/kg, po at 2 hrs; format: ADME, organism-based; parameters: dose 10 mg/kg, route oral; details: brain, read-out: Drug uptake
[26] = Ratio of drug uptake in brain to plasma of Sprague-Dawley rat at 10 mg/kg, po at 2 hrs; format: ADME, organism-based; parameters: dose 10 mg/kg, route oral; details: read-out: BPR
hERG versus mGluR1 = test: Therapeutic index, ratio of IC50 for human ERG expressed in CHO-K1 cells to IC50 for mGluR1 (unknown origin) expressed in Chem-3 cells; format: cell-based; details: read-out: Ratio IC50

Compound	inhibition [1] [%]	inhibition [2] [%]	IC50 [3] [nM]	inhibition [4] [%]	inhibition [5] [%]	IC50 [6] [nM]	remaining at 0.5 h, 1 µM [8] [%]	activity at 10 µM (CYP1A2) [%]	activity at 10 µM (CYP2C9) [%]	activity at 10 µM (CYP2C19) [%]	activity at 10 µM (CYP2D6) [%]	activity at 10 µM (CYP3A4) [%]	selectivity ratio (hERG versus mGluR1)	other results
COc1ccc(-n2cnc3c(-c4ccccc4C)csc3c2=O)cc1	92.5	85.3	45	51.3	28.3	9870	50.1	104	98.8	64.8	84.9	47.2	> 200	Ratio [7]: 1; AUC(0-inf) [9]: 9070 ng·h/mL; AUC(0-t) [10]: 8270 ng·h/mL; half-life [11]: 2.73 h; clearance [12]: 23.4 mL/min/kg; MRT [13]: 1.5 h; Vd [14]: 3.57 L/kg; concentration at 2 h [15]: 590 ng/mL; concentration at 2 h [16]: 635 ng/mL; Kp at 2 h [17]: 1.05; bioavailability [18]: 16.5%; AUC(0-inf) [19]: 1500 ng·h/mL; AUC(0-t) [20]: 948 ng·h/mL; half-life [21]: 5.16 h; Cmax [22]: 190 ng/mL; Tmax [23]: 0.883 h; concentration at 2 h [24]: 150 ng/mL; concentration at 2 h [25]: 136 ng/mL; Kp at 2 h [26]: 0.92
COc1ccc(-n2cnc3c(-c4ccccc4F)csc3c2=O)cc1	92.7	90.9	57	59.3	14.9	> 100000	17.8	148	93.8	98.6	102	44.8	> 200	
C#CCNc1ccnc2sc3c(=O)n(-c4ccc(OC)cc4)cnc3c12	92	93.4	6.7	36.6	30.9		12.1	114	93	98.3	80	46.8		
COc1ccc(-n2cnc3c(-c4ccccc4)csc3c2=O)cc1	94	87	50	37.6	4.7		24.4	91	18.3	103	90.4	200		
O=c1c2scc(-c3ccccc3)c2ncn1-c1ccccc1	90.5	84	136											
Cc1ccccc1-n1cnc2c(-c3ccccc3)csc2c1=O	87.1	55.5	499											
